From ChEMBL document CHEMBL3259621, “Novel merosesquiterpene exerts a potent antitumor activity against breast cancer cells in vitro and in vivo” (Eur J Med Chem, 2014)
Calls of active or inactive are those of the source. The calls are words filed in the database; no cut-off is given here.

Experiments:
[1] = Therapeutic index, ratio of IC50 for human MCF10A cells to IC50 for human MCF7 cells; format: cell-based, MCF-10A; conditions: MCF10A cells versus MCF7 cells, read-out: Ratio IC50
[2] = test system: MCF7; experiment: Induction of apoptosis in human MCF7 cells assessed as apoptotic cells at 1 uM after 48 hrs by annexin V staining-based flow cytometry (reference value: 3.44 %); format: functional
[3] = Antitumor activity against mouse E0771 cells allografted in C57BL/6 mouse assessed as mean tumor volume at 5 to 15 mg/kg, po measured on day 42 relative to vehicle-treated control; format: functional; conditions: dose mg/kg 5-15
Outline: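 C57BL/6 mice (40) injected subcutaneously in the right side with 1 × 10⁶ E0771 cells. At day 9, with tumors at 75 mm³, randomized into four groups of 10 and dosed orally six times with vehicle (1% methylcellulose) or compound at 5, 10 or 15 mg/kg. Tumor volume followed to day 42.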

[4] = test system: Mus musculus; experiment: Toxicity in C57BL/6 mouse allografted with mouse E0771 cells assessed as diarrhea at 5 to 15 mg/kg, po; format: organism-based; design: dose 5-15 mg/kg, route oral; conditions: in vivo
Outline: (§1)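 C57BL/6 mice (10 per group) injected subcutaneously in the right side with 1 × 10⁶ E0771 cells. At day 9, with tumours at 75 mm³, mice were randomised to oral vehicle (1% methylcellulose) or 5, 10 or 15 mg/kg on six occasions. Animals were monitored to day 42 for survival and for signs of toxicity such as hair loss or diarrhoea.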

[5] = Cytotoxicity against mouse E0771 cells after 3 days by SRB assay; format: functional, cell-based; conditions: E0771, 72 h
Outline: (§2)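 Cells seeded at 5 × 10³ cells/cm² in quadruplicate and, after 24 h, treated with increasing concentrations for 3 days. Compounds diluted from DMSO stock, final DMSO <0.1% v/v. Cells were fixed with cold 10% TCA, stained with 0.4% sulforhodamine B in 1% acetic acid, and dye solubilised in 10 mM Tris-base pH 10.5. OD read at 492 nm. IC50 obtained by linear interpolation on a semi-log dose-response curve.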

[6] = test system: MCF7; experiment: Cell cycle arrest in human MCF7 cells assessed as accumulation at G2-M phase at 2 uM after 24 hrs by propidium iodide/RNAse staining-based FACS analysis (reference value: 8.20 %); format: functional
[7] = test system: Mus musculus; experiment: Toxicity in C57BL/6 mouse allografted with mouse E0771 cells assessed as survival at 5 to 15 mg/kg, po; format: organism-based; design: dose 5-15 mg/kg, route oral; conditions: in vivo; outline: as §1
[8] = test system: MCF7; experiment: Induction of apoptosis in human MCF7 cells assessed as reduction in total pRb protein expression at 2 uM after 16 hrs by Western blotting analysis relative to control; format: functional; design: scale not given: the % may be the effect or the level left
Outline: (§3)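 MCF-7 seeded at 5 × 10⁴ cells/cm², exposed after 24 h to 2 µM for 0, 4, 8, 16 and 24 h. Lysed in SDS sample buffer, run on 12% acrylamide gels, transferred to nitrocellulose and blocked with 5% milk. Primary antibodies overnight at 4 °C (total or phospho-pRb, β-actin), secondary 1 h at room temperature, ECL chemiluminescence detection.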

[9] = Cytotoxicity against human CCD-18Co cells after 3 days by SRB assay; format: cell-based; conditions: 72 h; outline: as §2
[10] = test system: MCF7; experiment: Induction of apoptosis in human MCF7 cells assessed as reduction in cyclin D1 protein expression at 2 uM after 4 hrs by Western blotting analysis relative to control; format: functional; design: scale not given: the % may be the effect or the level left
Outline: (§4)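 MCF-7 seeded at 5 × 10⁴/cm² and exposed at 24 h to 2 µM compound for 0, 4, 8, 16 and 24 h. Lysates separated on 12% SDS gels, transferred to nitrocellulose, blocked in 5% milk. Primary antibodies applied overnight at 4 °C, then secondary 1 h at room temperature. Detection by ECL chemiluminescence with β-actin as loading reference.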

[11] = test system: MCF7; experiment: Cell cycle arrest in human MCF7 cells assessed as accumulation at G0-G1 phase at 1 uM after 24 hrs by propidium iodide/RNAse staining-based FACS analysis (reference value: 42.34 %); format: functional
[12] = Therapeutic index, ratio of IC50 for human MCF10A cells to IC50 for human T47D cells; format: cell-based, MCF-10A; conditions: MCF10A cells versus T47D cells, read-out: Ratio IC50
[13] = test system: MCF7; experiment: Induction of apoptosis in human MCF7 cells assessed as reduction in c-myc expression at 2 uM after 16 hrs by Western blotting analysis relative to control; format: functional; design: scale not given: the % may be the effect or the level left; outline: as §4
[14] = test system: MCF7; experiment: Cell cycle arrest in human MCF7 cells assessed as accumulation at G0-G1 phase at 3 uM after 24 hrs by propidium iodide/RNAse staining-based FACS analysis (reference value: 42.34 %); format: functional
[15] = Therapeutic index, ratio of IC50 for human MCF10A cells to IC50 for mouse E0771 cells; format: cell-based, MCF-10A; conditions: MCF10A cells versus E0771 cells, read-out: Ratio IC50
[16] = Therapeutic index, ratio of IC50 for human CCD-18Co cells to IC50 for human SW480 cells; format: cell-based; conditions: CCD-18Co cells versus SW480 cells, read-out: Ratio IC50
[17] = Therapeutic index, ratio of IC50 for human MCF10A cells to IC50 for human MDA-MB-231 cells; format: cell-based, MCF-10A; conditions: MCF10A cells versus MDA-MB-231 cells, read-out: Ratio IC50
[18] = test system: MCF7; experiment: Cell cycle arrest in human MCF7 cells assessed as accumulation at S phase at 3 uM after 24 hrs by propidium iodide/RNAse staining-based FACS analysis (reference value: 49.46 %); format: functional
[19] = test system: MCF7; experiment: Induction of apoptosis in human MCF7 cells assessed as reduction in cyclin B1 protein expression at 2 uM after 16 hrs by Western blotting analysis; format: functional; design: scale not given: the % may be the effect or the level left; outline: as §4
[20] = test system: MCF7; experiment: Cell cycle arrest in human MCF7 cells assessed as accumulation at G0-G1 phase after 24 hrs by propidium iodide/RNAse staining-based FACS analysis; format: functional
[21] = test system: MCF7; experiment: Induction of apoptosis in human MCF7 cells assessed as reduction in cyclin B1 protein expression at 2 uM by Western blotting analysis; format: functional, cell-based; outline: as §4
[22] = test system: MCF7; experiment: Induction of apoptosis in human MCF7 cells assessed as early apoptotic cells at 3 uM after 48 hrs by annexin V staining-based flow cytometry (reference value: 0.205 %); format: functional
[23] = target: Mitogen-activated protein kinase; ERK1/ERK2 (Homo sapiens) (UniProt P27361+P28482); experiment: Increase of p44/42 MAPK phosphorylation in human MCF7 cells at 2 uM up to 4 hrs by Western blotting analysis relative to control; format: cell-based; outline: as §4
Sequence of Mitogen-activated protein kinase; ERK1/ERK2 (Homo sapiens) (P27361 whole entry, looked up): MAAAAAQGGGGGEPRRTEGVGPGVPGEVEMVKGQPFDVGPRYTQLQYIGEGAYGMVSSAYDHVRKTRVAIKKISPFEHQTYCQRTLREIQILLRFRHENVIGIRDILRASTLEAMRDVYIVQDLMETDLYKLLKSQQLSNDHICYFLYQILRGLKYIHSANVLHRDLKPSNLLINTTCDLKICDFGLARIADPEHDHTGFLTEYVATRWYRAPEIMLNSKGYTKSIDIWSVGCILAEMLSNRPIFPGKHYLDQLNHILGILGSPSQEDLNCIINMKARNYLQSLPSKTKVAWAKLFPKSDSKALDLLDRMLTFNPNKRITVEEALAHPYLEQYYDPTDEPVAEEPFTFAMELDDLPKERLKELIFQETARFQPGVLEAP
Sequence of Mitogen-activated protein kinase; ERK1/ERK2 (Homo sapiens) (P28482 whole entry, looked up): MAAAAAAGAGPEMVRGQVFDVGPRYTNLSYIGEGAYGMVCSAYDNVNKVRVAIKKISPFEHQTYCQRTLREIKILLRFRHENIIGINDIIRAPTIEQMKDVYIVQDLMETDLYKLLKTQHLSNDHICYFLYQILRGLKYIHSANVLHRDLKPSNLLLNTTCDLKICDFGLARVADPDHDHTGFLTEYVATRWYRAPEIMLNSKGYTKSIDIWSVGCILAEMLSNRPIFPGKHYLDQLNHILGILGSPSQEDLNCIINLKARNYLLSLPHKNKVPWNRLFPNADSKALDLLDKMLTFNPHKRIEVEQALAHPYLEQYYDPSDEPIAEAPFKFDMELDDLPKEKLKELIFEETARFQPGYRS

[24] = test system: MCF7; experiment: Cell cycle arrest in human MCF7 cells assessed as accumulation at […] phase at 2 uM after 48 hrs by propidium iodide/RNAse staining-based FACS analysis (reference value: 8.02 %); format: functional
[25] = test system: MCF7; experiment: Cytotoxicity against human MCF7 cells assessed as reduction in cell viability at 1 uM after 3 days by SRB assay relative to control; format: functional
Outline: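 MCF-7 seeded at high density (5 × 10⁴/cm²) and treated at 24 h with compound for 3 days, with or without 20 mM NAC. Viable cells quantified by sulforhodamine B staining, OD 492 nm. Viability reduction expressed versus untreated controls.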

[26] = test system: MCF7; experiment: Induction of apoptosis in human MCF7 cells assessed as reduction in phosphorylated pRb expression at 2 uM after 16 hrs by Western blotting analysis relative to control; format: functional; design: scale not given: the % may be the effect or the level left; outline: as §3

For C=C1CC[C@@H]2[C@](C)(CCC[C@]2(C)C(=O)OC)[C@H]1Cc1c(C)ccc2c1C(=O)C=CC2=O, the selectivity ratio [1] was 9, the Activity [2] was 11.07% and the “fold change (FC)” value [3] was 2.4. For the same molecule, the Activity [4] was “Non-toxic”, the IC50 [5] was 390 nM and the Activity [6] was 19.25%. The Activity [7] was “Non-toxic”, the Activity [8] was 90% and the IC50 [9] was 330 nM. For the same molecule, the Activity [10] was 80%, the Activity [11] was 51.4% and the selectivity ratio [12] was 5. It also gave an Activity [13] of 50%, an Activity [14] of 75.7% and a selectivity ratio [15] of 8.08. It also gave a selectivity ratio [16] of 0.36, a selectivity ratio [17] of 6.85 and an Activity [18] of 4.25%. The Activity [19] was 6%, the Activity [20] was “Dose-dependent effect” and the Activity [21] was “Active”. The Activity [22] was 19.5%, the Activity [23] was “Active” and the Activity [24] was 31.09%. For the same molecule, the viability [25] was 90.21% and the Activity [26] was 90%.
